Measured values from ChEMBL document CHEMBL1828519, “Tricyclic thiazolopyrazole derivatives as metabotropic glutamate receptor 4 positive allosteric modulators” (J Med Chem, 2011).
Values after ≈ are worked out from the molar mass of the structure shown.

Columns and labels:
[1] = Apparent permeability of the compound by PAMPA assay; format: ADME
Outline: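 Passive permeability measured in a PAMPA assay.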

[2] = target: T1, Metabotropic glutamate receptor 4 (Homo sapiens, UniProt Q14833); assay: Positive allosteric modulation of human mGlu4 receptor expressed in BHK cells assessed as potentiation of glutamate-induced calcium mobilization after 1 hr by FLIPR assay; format: functional, cell-based
Outline: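 Stable BHK line co-expressing human mGlu4 and murine Gα15, plated on poly-D-lysine 24 h ahead. Cells loaded 1 h at 37 °C, 5% CO2 with Calcium 3 dye in HBSS/20 mM HEPES pH 7.4, 0.1% BSA, 2.5 mM probenecid. Test agent added with an EC20 glutamate challenge. Peak fluorescence change read by FLIPR and fitted to the Hill equation. At least two independent runs in duplicate, means reported.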

[3] = Kinetic solubility of the compound at pH 7.4 at room temperature; format: physicochemical; details: buffer, read-out: Kinetic_solubility
Outline: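 Kinetic solubility measured from DMSO stock solutions at room temperature. Assay run at the pH named in each line.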

[4] = target: T1, Metabotropic glutamate receptor 4; assay: Positive allosteric modulation of human mGlu4 receptor expressed in BHK cells assessed as potentiation of glutamate-induced response after 1 hr by FLIPR assay relative to glutamate; format: cell-based
Outline: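 BHK cells stably co-expressing human mGlu4 and murine G-protein […], grown in DMEM at 37 °C, 5% CO₂. Cells seeded 24 h before assay, then loaded with Calcium 3 no-wash dye in HBSS/HEPES pH 7.4 with 0.1% BSA and 2.5 mM probenecid for 1 h at 37 °C. FLIPR calcium read after stimulation with EC₂₀ glutamate plus compound. Emax is percent of maximal glutamate response. Mean of ≥2 independent duplicate experiments.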

[5] = Intrinsic clearance in rat microsomes; format: ADME, Microsome
Outline: (§1)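 Intrinsic clearance measured in rat and human liver microsomes. Hepatic blood flow references given as 20 mL/min for rat and 1.5 L/min for human.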

[6] = Intrinsic clearance in human microsomes; format: ADME, Microsome; outline: as §1
[7] = Plasma protein binding in human; format: ADME, cell-free; details: read-out: PPB (converted)
[8] = Plasma protein binding in rat; format: ADME, cell-free; details: read-out: PPB (converted)

T1 sequence (Q14833 whole entry): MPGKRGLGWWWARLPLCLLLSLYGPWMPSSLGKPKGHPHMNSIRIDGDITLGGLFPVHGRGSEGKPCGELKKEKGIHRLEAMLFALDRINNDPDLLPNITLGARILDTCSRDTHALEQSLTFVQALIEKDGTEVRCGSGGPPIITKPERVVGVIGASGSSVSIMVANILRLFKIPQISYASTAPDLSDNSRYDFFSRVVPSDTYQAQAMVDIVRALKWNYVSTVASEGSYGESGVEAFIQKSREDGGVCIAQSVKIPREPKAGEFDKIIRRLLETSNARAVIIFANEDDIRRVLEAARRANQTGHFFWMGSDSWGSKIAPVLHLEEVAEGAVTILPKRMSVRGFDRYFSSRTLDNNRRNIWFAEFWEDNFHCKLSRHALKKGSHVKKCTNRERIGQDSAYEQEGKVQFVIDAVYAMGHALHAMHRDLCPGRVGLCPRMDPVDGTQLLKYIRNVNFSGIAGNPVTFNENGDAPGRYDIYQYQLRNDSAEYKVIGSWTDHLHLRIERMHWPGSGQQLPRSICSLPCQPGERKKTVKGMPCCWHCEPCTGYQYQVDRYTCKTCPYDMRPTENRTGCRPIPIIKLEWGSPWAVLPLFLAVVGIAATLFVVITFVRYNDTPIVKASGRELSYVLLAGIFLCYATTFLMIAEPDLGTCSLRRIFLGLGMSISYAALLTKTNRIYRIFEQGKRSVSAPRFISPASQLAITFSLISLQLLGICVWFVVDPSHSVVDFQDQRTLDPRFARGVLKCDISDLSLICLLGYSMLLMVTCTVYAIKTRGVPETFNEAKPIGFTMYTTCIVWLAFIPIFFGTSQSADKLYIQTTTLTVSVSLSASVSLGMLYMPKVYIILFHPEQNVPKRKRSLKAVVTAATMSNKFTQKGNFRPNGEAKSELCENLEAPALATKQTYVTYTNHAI

| Structure (SMILES) | Papp [1] | EC50 [2] | solubility kinetic [3] | Emax [4] | also measured |
| --- | --- | --- | --- | --- | --- |
| c1cncc(Nc2nc3c(s2)CCCc2[nH]ncc2-3)c1 | 35 ×10⁻⁶ cm/s | > 10 µM | 3.8 µM (≈ 1.08 µg/mL) |  |  |
| c1cc(Nc2nc3c(s2)CCCc2[nH]ncc2-3)nc(N2CCCC2)c1 | 0.1 ×10⁻⁶ cm/s | > 10 µM | < 0.1 µM |  |  |
| c1cncc(Nc2nc3c(s2)CCc2n[nH]cc2-3)c1 |  |  |  | 11% |  |
| c1cc(Nc2nc3c(s2)CCc2[nH]ncc2-3)ccn1 | 2.5 ×10⁻⁶ cm/s | > 10 µM | 180 µM (≈ 48.5 µg/mL) |  |  |
| Cc1cc(Nc2nc3c(s2)CCCc2[nH]ncc2-3)[nH]n1 | 15 ×10⁻⁶ cm/s | 2.4 µM | 10 µM (≈ 2.86 µg/mL) |  |  |
| O=C(Nc1ccccc1)[C@]12C[C@H]1/C(=N\O)c1ccccc1O2 |  |  |  | 120% |  |
| Cc1cccc(Nc2nc3c(s2)CCc2[nH]ncc2-3)n1 | 2 ×10⁻⁶ cm/s | 0.91 µM | 2.9 µM (≈ 0.822 µg/mL) |  | CL [5]: 400 mL/min; CL [6]: 48 L/min |
| c1ccc(Nc2nc3c(s2)CCc2[nH]ncc2-3)cc1 | < 0.1 ×10⁻⁶ cm/s | 2.2 µM | < 0.1 µM |  |  |
| Cc1n[nH]cc1-c1csc(Nc2ccccn2)n1 |  | 0.056 µM |  | 79% |  |
| c1cnc(Nc2nc3c(s2)CCCc2[nH]ncc2-3)cn1 | 3.8 ×10⁻⁶ cm/s | > 10 µM | 78 µM (≈ 22.2 µg/mL) |  |  |
| Cc1ccnc(Nc2nc3c(s2)CCCc2[nH]ncc2-3)n1 | 0.5 ×10⁻⁶ cm/s | 0.051 µM | 0.6 µM (≈ 0.179 µg/mL) |  |  |
| Cc1sc(Nc2ccccn2)nc1-c1cn[nH]c1 |  | 0.013 µM |  | 100% |  |
| c1ccc(Nc2nc3c(s2)CCc2n[nH]cc2-3)cc1 |  |  |  | 160% |  |
| c1cnc(Nc2nc3c(s2)CCc2n[nH]cc2-3)nc1 |  |  |  | 180% |  |
| Cc1cc(C)nc(Nc2nc3c(s2)CCCc2[nH]ncc2-3)c1 | 1.2 ×10⁻⁶ cm/s | > 10 µM | 0.4 µM (≈ 0.125 µg/mL) |  |  |
| c1cc(Nc2nc3c(s2)CCc2n[nH]cc2-3)ccn1 |  |  |  | 10% |  |
| Cc1cccnc1Nc1nc2c(s1)CCCc1[nH]ncc1-2 | 8 ×10⁻⁶ cm/s | 3.4 µM | 0.2 µM (≈ 0.0595 µg/mL) |  |  |
| Cc1ccc(Nc2nc3c(s2)CCCc2[nH]ncc2-3)nc1 | 2.7 ×10⁻⁶ cm/s | > 10 µM | < 0.1 µM |  |  |

| Structure (SMILES) | Papp [1] | EC50 [2] | solubility kinetic [3] | Emax [4] | also measured |
| --- | --- | --- | --- | --- | --- |
| Cc1ccc(N2C(=O)c3ccccc3NC2C(C)c2ccccc2)cc1 (stereo not given) |  |  |  | 129% |  |
| Fc1ccc(Nc2nc3c(s2)CCCc2[nH]ncc2-3)nc1 | 0.3 ×10⁻⁶ cm/s | 0.75 µM | < 0.1 µM |  |  |
| Clc1cccc(Nc2nc3c(s2)CCCc2[nH]ncc2-3)n1 | 15.4 ×10⁻⁶ cm/s | 1.1 µM | 38 µM (≈ 12.1 µg/mL) |  |  |
| Cn1ccc(Nc2nc3c(s2)CCCc2[nH]ncc2-3)n1 | 19 ×10⁻⁶ cm/s | 3 µM | 160 µM (≈ 45.8 µg/mL) |  |  |
| c1cncc(Nc2nc3c(s2)CCc2[nH]ncc2-3)c1 | 18.7 ×10⁻⁶ cm/s | > 10 µM | 17 µM (≈ 4.58 µg/mL) |  |  |
| Cc1nc2ccccc2nc1N/N=C/c1ccc(O)cc1 |  |  |  | 144% |  |
| O=C(Nc1cc(Cl)cc(Cl)c1)[C@H]1CCCC[C@H]1C(=O)O |  | 0.75 µM |  | 120% |  |
| Cc1cc(C)nc(Nc2nc3c(s2)CCc2[nH]ncc2-3)c1 | 1 ×10⁻⁶ cm/s | > 10 µM | 0.1 µM (≈ 0.0297 µg/mL) |  |  |
| Cc1cc(C)cc(-n2ncc3c(N4CCCC(C)C4)ncnc32)c1 (stereo not given) |  | 4.6 µM |  | 100% |  |
| c1cc(Nc2nc3c(s2)CCCc2[nH]ncc2-3)[nH]n1 | 25 ×10⁻⁶ cm/s | 3.2 µM | 190 µM (≈ 51.7 µg/mL) |  |  |
| c1[nH]nc2c1-c1nc(NC3CCCCC3)sc1CCC2 | 2.8 ×10⁻⁶ cm/s | 1.3 µM | < 0.1 µM | 150% |  |
| c1cnc(Nc2nc3c(s2)CCc2[nH]ncc2-3)nc1 | 3.4 ×10⁻⁶ cm/s | 0.065 µM | 20 µM (≈ 5.41 µg/mL) |  | CL [5]: 42 mL/min; fraction unbound [7]: 0.036; fraction unbound [8]: 0.105; CL [6]: 4.4 L/min |
| Cc1cc(C)nc(Nc2nc3c(s2)CCc2n[nH]cc2-3)c1 |  |  |  | 11% |  |
| Cc1[nH]ncc1-c1nc(Nc2ccccn2)sc1C |  | > 10 µM |  | 19% |  |
| COc1ccnc(Nc2nc3c(s2)CCCc2[nH]ncc2-3)n1 | 0.3 ×10⁻⁶ cm/s | 0.1 µM | 0.6 µM (≈ 0.189 µg/mL) |  |  |
| N#Cc1cccc(Nc2nc3c(s2)CCCc2[nH]ncc2-3)n1 | < 0.1 ×10⁻⁶ cm/s | 4.9 µM | < 0.1 µM |  |  |
| CN(C)c1cccc(Nc2nc3c(s2)CCCc2[nH]ncc2-3)n1 | < 0.1 ×10⁻⁶ cm/s | 0.34 µM | < 0.1 µM |  |  |
| Fc1cccc(Nc2nc3c(s2)CCCc2[nH]ncc2-3)n1 | 0.1 ×10⁻⁶ cm/s | 0.105 µM | 0.2 µM (≈ 0.0603 µg/mL) |  |  |

Further lines, with some results ahead:

| Papp [1] | EC50 [2] | solubility kinetic [3] | Emax [4] | Structure (SMILES) | also measured |
| --- | --- | --- | --- | --- | --- |
| 4.9 ×10⁻⁶ cm/s | 0.14 µM | 110 µM (≈ 32.7 µg/mL) |  | Cc1cccc(Nc2nc3c(s2)CCCc2[nH]ncc2-3)n1 |  |
| 38.8 ×10⁻⁶ cm/s | 2.7 µM | 30 µM (≈ 9.4 µg/mL) | 76% | OCc1cccc(Nc2nc3c(s2)CCCc2n[nH]cc2-3)n1 |  |
|  |  |  | 210% | Cc1ccnc(Nc2nc3c(s2)CCCc2n[nH]cc2-3)n1 |  |
|  |  |  | 100% | COc1cccc(Nc2nc3c(s2)CCCc2n[nH]cc2-3)n1 |  |
| 0.1 ×10⁻⁶ cm/s | > 10 µM | 1.9 µM (≈ 0.649 µg/mL) | 5% | COC(=O)c1cccc(Nc2nc3c(s2)CCCc2n[nH]cc2-3)n1 |  |
|  |  |  | 120% | c1ccc(Nc2nc3c(s2)CCCc2n[nH]cc2-3)nc1 |  |
| 12.4 ×10⁻⁶ cm/s | > 10 µM | 9 µM (≈ 2.55 µg/mL) | 11% | Cc1ccnc(Nc2nc3c(s2)CCc2n[nH]cc2-3)c1 |  |
|  |  |  | 18% | c1cnc(Nc2nc3c(s2)CCCc2n[nH]cc2-3)cn1 |  |
|  |  |  | 4% | Cc1cc(C)nc(Nc2nc3c(s2)CCCc2n[nH]cc2-3)c1 |  |
|  |  |  | 170% | Fc1ccc(Nc2nc3c(s2)CCCc2n[nH]cc2-3)nc1 |  |
| 1.9 ×10⁻⁶ cm/s | > 10 µM | < 0.1 µM | 12% | Cc1ccc(Nc2nc3c(s2)CCc2n[nH]cc2-3)nc1 |  |
|  |  |  | 130% | Cn1ccc(Nc2nc3c(s2)CCCc2n[nH]cc2-3)n1 |  |
| 0.1 ×10⁻⁶ cm/s | 0.39 µM | 0.1 µM (≈ 0.0357 µg/mL) | 90% | COCCOc1cccc(Nc2nc3c(s2)CCCc2n[nH]cc2-3)n1 |  |
| 41 ×10⁻⁶ cm/s | 1.3 µM | 1.8 µM (≈ 0.512 µg/mL) | 150% | c1cc(Nc2nc3c(s2)CCCc2n[nH]cc2-3)ncn1 |  |
|  |  |  | 230% | COc1ccnc(Nc2nc3c(s2)CCCc2n[nH]cc2-3)n1 |  |
|  | > 10 µM |  | 35% | c1csc(Nc2nc3c(s2)CCCc2n[nH]cc2-3)n1 |  |
| 3.1 ×10⁻⁶ cm/s | 0.6 µM | 0.9 µM (≈ 0.294 µg/mL) | 63% | CCNc1cccc(Nc2nc3c(s2)CCCc2n[nH]cc2-3)n1 |  |

| Papp [1] | EC50 [2] | solubility kinetic [3] | Emax [4] | Structure (SMILES) | also measured |
| --- | --- | --- | --- | --- | --- |
|  |  |  | 120% | Cc1cccc(Nc2nc3c(s2)CCc2n[nH]cc2-3)n1 |  |
|  |  |  | 14% | c1cc(Nc2nc3c(s2)CCCc2n[nH]cc2-3)nc(N2CCCC2)c1 |  |
|  |  |  | 200% | Cc1cccc(Nc2nc3c(s2)CCCc2n[nH]cc2-3)n1 |  |
|  |  |  | 150% | CN(C)c1cccc(Nc2nc3c(s2)CCCc2n[nH]cc2-3)n1 |  |
|  |  |  | 220% | Clc1cccc(Nc2nc3c(s2)CCCc2n[nH]cc2-3)n1 |  |
|  |  |  | 160% | c1cnc(Nc2nc3c(s2)CCCc2n[nH]cc2-3)nc1 |  |
|  |  |  | 170% | Fc1cccc(Nc2nc3c(s2)CCCc2n[nH]cc2-3)n1 |  |
|  |  |  | 150% | c1ccc(Nc2nc3c(s2)CCc2n[nH]cc2-3)nc1 |  |
|  |  |  | 140% | c1cc(Nc2nc3c(s2)CCCc2n[nH]cc2-3)n[nH]1 |  |
|  |  |  | 84% | Cc1cccnc1Nc1nc2c(s1)CCCc1n[nH]cc1-2 |  |
|  |  |  | 28% | Cc1ccc(Nc2nc3c(s2)CCCc2n[nH]cc2-3)nc1 |  |
|  |  |  | 26% | c1cncc(Nc2nc3c(s2)CCCc2n[nH]cc2-3)c1 |  |
| < 0.1 ×10⁻⁶ cm/s | 0.29 µM | < 0.1 µM | 78% | CCOc1cccc(Nc2nc3c(s2)CCCc2n[nH]cc2-3)n1 |  |
| 0.1 ×10⁻⁶ cm/s | 0.65 µM | 0.1 µM (≈ 0.0313 µg/mL) |  | COc1cccc(Nc2nc3c(s2)CCCc2[nH]ncc2-3)n1 |  |
| 31 ×10⁻⁶ cm/s | > 10 µM | 21 µM (≈ 6.27 µg/mL) | 6.3% | Cc1ccc(Nc2nc3c(s2)CCCc2n[nH]cc2-3)nn1 |  |
|  |  |  | 50% | N#Cc1cccc(Nc2nc3c(s2)CCCc2n[nH]cc2-3)n1 |  |
|  |  |  | 39% | Cc1cc(Nc2nc3c(s2)CCCc2n[nH]cc2-3)n[nH]1 |  |
